Assays:
[1] = target: Sodium-dependent dopamine transporter (Rattus norvegicus, UniProt P23977); experiment: Tested for inhibition of [3H]cocaine binding to rat striatal P2 membranes; type: cell membranes, Membrane
In short: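 Fresh rat striatal P2 membranes in 10 mM Na2HPO4/0.25 M sucrose, pH 7.4, 200 μg protein. Filtration on PEI-soaked GF/B filters.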

[2] = target: Sodium-dependent dopamine transporter (Rattus norvegicus) (UniProt P23977); experiment: Inhibitory effect of [3H]cocaine binding when pre incubation was conducted under ultraviolet light; parameters: concentration or dose not given beside the values
Sodium-dependent dopamine transporter (Rattus norvegicus), sequence (P23977 whole entry): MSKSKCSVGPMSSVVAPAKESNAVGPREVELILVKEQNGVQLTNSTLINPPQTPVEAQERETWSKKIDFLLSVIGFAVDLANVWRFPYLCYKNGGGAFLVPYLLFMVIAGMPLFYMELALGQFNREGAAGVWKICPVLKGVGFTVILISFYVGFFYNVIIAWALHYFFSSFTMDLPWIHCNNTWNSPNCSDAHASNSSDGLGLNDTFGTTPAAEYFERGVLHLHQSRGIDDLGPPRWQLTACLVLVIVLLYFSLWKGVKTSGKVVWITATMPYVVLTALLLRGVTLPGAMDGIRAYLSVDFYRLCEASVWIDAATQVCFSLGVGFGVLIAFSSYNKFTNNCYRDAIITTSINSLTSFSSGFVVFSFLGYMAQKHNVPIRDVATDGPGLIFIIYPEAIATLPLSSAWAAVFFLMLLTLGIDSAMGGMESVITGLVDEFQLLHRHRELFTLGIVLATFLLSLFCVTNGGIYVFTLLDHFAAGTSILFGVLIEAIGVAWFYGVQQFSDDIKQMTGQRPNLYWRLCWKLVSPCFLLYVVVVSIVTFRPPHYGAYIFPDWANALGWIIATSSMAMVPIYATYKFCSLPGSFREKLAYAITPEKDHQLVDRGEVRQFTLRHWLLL
In short: (§1)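 Ligand (final 100 μM or as indicated, in DMSO or H2O) or vehicle preincubated 5 min with rat striatal membranes, either under reduced lighting or 4 in. from a UV source. […] Remaining binding expressed as percent of control.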

[3] = target: Sodium-dependent dopamine transporter (Rattus norvegicus) (UniProt P23977); experiment: Inhibitory effect of [3H]cocaine binding when pre incubation was conducted under reduced lighting; parameters: concentration or dose not given beside the values; in short: as §1
Rattus norvegicus [4] = organism: Rattus norvegicus; experiment: Tested for inhibition of [3H]-dopamine uptake into rat striatal synaptosomes; type: functional; conditions: Brain
Rattus norvegicus [5] = organism: Rattus norvegicus; experiment: Tested for inhibition of [3H]dopamine uptake into rat striatal synaptosomes; type: functional; conditions: Brain

Sodium-dependent dopamine transporter, sequence (P23977 whole entry): as above

SMILES	IC50 [1]	Control [2]	Control [3]	IC50 (Rattus norvegicus [4])	IC50 (Rattus norvegicus [5])
COC(=O)C1C(OC(=O)Nc2ccc(N=[N+]=[N-])cc2)C[C@H]2CCC1N2C (some centres undefined)	1 µM	32.5%	86.3%	1.18 µM	–
COC(=O)C1C(OC(=O)Nc2cccc(N=[N+]=[N-])c2)C[C@H]2CCC1N2C (some centres undefined)	0.63 µM	39.1%	102%	3.9 µM	–
COC(=O)C1C(OC(=O)Nc2ccc(N=C=S)cc2)C[C@H]2CCC1N2C (some centres undefined)	0.26 µM	18.5%	12.3%	0.49 µM	–
COC(=O)[C@@H]1C2CC[C@@H](C[C@@H]1OC(=O)c1ccccc1)N2C (single isomer, unassigned) [COCAINE]	–	74.1%	138%	0.21 µM	–
COC(=O)C1C(OC(=O)Nc2cccc(N=C=S)c2)C[C@H]2CCC1N2C (some centres undefined)	0.96 µM	29.1%	33.4%	–	4.9 µM
